Data on 23 compounds can be found in ChEMBL document CHEMBL1121422, “2,4-Diamino-5-benzylpyrimidines and analogues as antibacterial agents. 3. C-Benzylation of aminopyridines with phenolic Mannich bases. Synthesis of 1- and 3-deaza analogues of trimethoprim” (J Med Chem, 1980).

Molecules are shown by their SMILES.

Data set [1] is described as follows: Dissociation constant (pKa). The class given is physicochemical. Conditions: read-out: Dissociation constant.
The target of data set [2] is T1, Dihydrofolate reductase (Rattus norvegicus) (UniProt Q920D2).
T1 sequence (whole entry): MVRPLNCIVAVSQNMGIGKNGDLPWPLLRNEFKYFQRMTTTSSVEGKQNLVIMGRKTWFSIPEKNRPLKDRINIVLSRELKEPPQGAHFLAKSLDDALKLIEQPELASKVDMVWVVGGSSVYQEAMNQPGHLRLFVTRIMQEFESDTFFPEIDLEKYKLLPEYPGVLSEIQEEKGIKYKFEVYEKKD
Nature of the data set: Tested for inhibition of dihydrofolate reductase enzyme purified from rat liver at the highest concentration tested. In outline:
(§1)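 Enzyme partially purified from rat liver, assayed in phosphate buffer by the Baccanari method. Compound held 5 min with enzyme and buffer at 37 °C before NADPH, then FH2, started the reaction. Percent inhibition of reaction rate recorded at the highest concentration tested.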

A further data set concerns the target T2, Dihydrofolate reductase (Rattus norvegicus, UniProt Q920D2).
T2 sequence (Q920D2 whole entry): T1 sequence (whole entry)
Nature of the data set: Inhibition of dihydrofolate reductase from rat liver […]. The following applies: read-out: I50. The essentials: as §1

The target in data set [3] is T3, Dihydrofolate reductase (Escherichia coli) (UniProt P0ABQ4).
T3 sequence (whole entry): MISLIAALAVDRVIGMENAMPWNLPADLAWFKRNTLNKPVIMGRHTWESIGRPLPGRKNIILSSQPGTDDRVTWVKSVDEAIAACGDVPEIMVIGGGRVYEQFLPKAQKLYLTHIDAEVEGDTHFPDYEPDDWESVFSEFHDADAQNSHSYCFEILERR
Put plainly: (§2) Tested for inhibition of dihydrofolate reductase enzyme purified from Escherichia coli at a concentration of 1x 10 e6M. The essentials: (§3)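 Affinity-column-purified E. coli enzyme in phosphate buffer (Baccanari method). Compound preincubated 5 min with enzyme and buffer at 37 °C. NADPH added, then FH2 to start the reaction. Value is percent inhibition of reaction rate at the highest concentration tested.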

For data set [4], the target named is T3, Dihydrofolate reductase (Escherichia coli). The data set is described as §2. The essentials:
as §3
This is another data set of the same source.

Data set [5] has as its target T1, Dihydrofolate reductase (Rattus norvegicus). Nature of the data set: Tested for inhibition of dihydrofolate reductase enzyme purified from rat liver at a concentration of 1x 10 e6 M. The essentials:
as §1

For data set [6], the target named is T3, Dihydrofolate reductase (Escherichia coli). Nature of the data set: Tested for inhibition of dihydrofolate reductase enzyme purified from Escherichia coli […]. The essentials:
as §3

A word on the inhibition: it is the change of the read-out against control, counted positive when it falls. Low values mean little suppression, high ones strong suppression.

`Nc1ccnc(N)c1`: in data set [1], the pKa came to 9.25.

Consider `Nc1ccnc(N)c1Br`, for which, in data set [1], the pKa came to 7.44.

Take `Nc1ccncc1` [DALFAMPRIDINE]: the pKa in data set [1] worked out at 9.25.

Consider `CCOC(=O)Nc1ccnc(NC(=O)OCC)c1`, for which the pKa in data set [1] came to 5.04.

In data set [2], `COc1cc(Cc2cnc(N)cc2N)cc(OC)c1O` showed an inhibition of 37%. Also, the IC50 at Dihydrofolate reductase is roughly 10 mM.

As for `CC(C)c1cc(Cc2cnc(N)cc2N)cc(C(C)C)c1O`, in data set [2], the inhibition was 36%. For the same compound, the IC50 at Dihydrofolate reductase is roughly 27 mM.

Take `CCc1cc(Cc2ccc(N)nc2N)cc(CC)c1O`: in data set [1], the pKa came to 6.59. Besides, in data set [2], the inhibition came out at 26%. Further, on Dihydrofolate reductase, the IC50 is roughly 40 mM.

For the compound `Nc1cccc(N)n1`, the pKa in data set [1] was found to be 6.73.

As for `COc1cc(CNc2cccc(N)n2)cc(OC)c1O`, the pKa in data set [1] came to 6.51. Also, the inhibition was found to be 29% in data set [3], 25% in data set [4] and 0% in data set [5].

With `Nc1ncc(Br)c(N)c1Br`, the pKa in data set [1] turned out to be 5.5.

For the compound `CCOC(=O)Nc1ccnc(C(N)=O)c1`, the pKa in data set [1] turned out to be 3.32.

As to `COc1cc(Cc2cnc(N)c(Br)c2N)cc(OC)c1O`, the inhibition in data set [6] was 11%; in data set [2] it was 21%. The pKa in data set [1] stood at 7.2. Besides, the IC50 at Dihydrofolate reductase is roughly 42 mM.

Turning to `COc1cc(Cc2ccc(N)nc2N)cc(OC)c1O`, the inhibition was 0% in data set [6] and 34% in data set [2]. Besides, the pKa in data set [1] came to 6.6. In addition, the IC50 on Dihydrofolate reductase was roughly 10 mM.

For `COc1cc(Cc2cnc(N)c(F)c2N)cc(OC)c1O`, the pKa in data set [1] is 7.15. Besides, the inhibition in data set [2] worked out at 32%. The IC50 at Dihydrofolate reductase was roughly 35 mM.

On to `COc1cc(Cc2cnc(N)cc2N)cc(OC)c1OC`, for which the pKa in data set [1] stood at 9.03. Further, the inhibition in data set [5] worked out at 7%.

Turning to `COc1cc(CC2C=CC(N)=NC2=O)cc(OC)c1O` (centres undefined), the inhibition was 0% in data set [6] and 2.4% in data set [2]. Besides, the pKa in data set [1] came out at 1.31. In addition, the IC50 at Dihydrofolate reductase was roughly 1 mM.

Compound `COc1cc(Cc2cc(Cc3cc(OC)c(O)c(OC)c3)c(N)nc2N)cc(OC)c1O` returned an inhibition in data set [6] of 29%. In data set [1], the pKa is 6.69. For the same compound, at Dihydrofolate reductase, the IC50 is 24 mM.

As to `CC(C)c1cc(Cc2cnc(N)c(Br)c2N)cc(C(C)C)c1O`, the inhibition in data set [2] worked out at 0%. For the same compound, at Dihydrofolate reductase, the IC50 was roughly 23.7 mM.

Consider `CCc1cc(Cc2cc(Cc3cc(CC)c(O)c(CC)c3)c(N)nc2N)cc(CC)c1O`, for which the pKa in data set [1] was 6.63. In data set [2], this compound came in with an inhibition of 19%. Besides, the IC50 at Dihydrofolate reductase was roughly 1 mM.

With `COc1cc(CNc2ccnc(N)c2Br)cc(OC)c1O`, the pKa in data set [1] was 7.33.

In data set [6], `COc1cc(Cc2c(N)ccnc2N)cc(OC)c1O` displayed an inhibition of 26%. Further, the IC50 on Dihydrofolate reductase is 41 mM.

As for `COc1cc(CC2=CC(Cc3cc(OC)c(O)c(OC)c3)C(=O)N=C2N)cc(OC)c1O` (centres undefined), the pKa in data set [1] is 1.51. For the same compound, the IC50 at Dihydrofolate reductase was found to be 14 mM.

Take `COc1cc(CNc2ccnc(N)c2F)cc(OC)c1O`: the pKa in data set [1] came to 7.26.
